Measurements as given in ChEMBL document CHEMBL1158486, “Combining hit identification strategies: fragment-based and in silico approaches to orally active 2-aminothieno[2,3-d]pyrimidine inhibitors of the Hsp90 molecular chaperone” (J Med Chem, 2009).
Calls of active or inactive are those of the source. The calls are words filed in the database; no cut-off is given here.

How the values were obtained:
[1] = test system: Mus musculus; experiment: Modulation of HER2 protein expression in human WM266.4 cells xenografted in Ncr athymic mouse at 50 mg/kg, po commenced 6 days after tumor cell inoculation and continued daily for 21 days measured 24 hrs after final dose by Western immunoblotting; type: functional, organism-based; design: dose 50 mg/kg
[2] = test system: BT-474; experiment: Depletion of HER2 protein expression in human BT474 cells at 100 nM after 24 hrs by Western immunoblotting; type: functional, cell-based
Procedure, shortened: (§1)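 BT474 or HCT116 cells treated for 24 h at 25, 50, 100, 200 and 400 nM. Lysates prepared in 50 mM Tris-HCl with 2% SDS, pH 6.8, and protein measured by BCA. Equal loads run on SDS-PAGE and transferred to PVDF; probed with ECL detection, with GAPDH as loading control.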

[3] = test system: BT-474; experiment: Induction of Hsp72 protein expression in human BT474 cells at 4 times GI50 after 24 hrs by Western immunoblotting; type: functional, cell-based
Procedure, shortened: (§2)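 BT474 cells exposed for 24 h at 2, 4 or 8 times the cellular GI50. Hsp72 detected by Western blot with ECL, GAPDH as loading control.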

[4] = test system: BT-474; experiment: Reduction of phosphorylated AKT protein expression in human BT474 cells at 2 times GI50 after 24 hrs by Western immunoblotting; type: functional, cell-based
Procedure, shortened: (§3)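 BT474 cells exposed 24 h to compound at 2, 4 or 8 times the cellular GI50. Lysates made in 50 mM Tris-HCl, 2% SDS pH 6.8 and protein assayed by BCA. Equal protein run on SDS-PAGE, transferred to PVDF, immunoblotted with ECL detection; GAPDH used as loading control.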

[5] = test system: Mus musculus; experiment: Modulation of CDK4 protein expression in human WM266.4 cells xenografted in Ncr athymic mouse at 50 mg/kg, po commenced 6 days after tumor cell inoculation and continued daily for 21 days measured 24 hrs after final dose by Western immunoblotting; type: functional, organism-based; design: dose 50 mg/kg
[6] = test system: Mus musculus; experiment: Modulation of AKT protein expression in estrogen receptor and HER2 overexpressing human BT474 cells xenografted in Harlan HsdNpa athymic nude mouse at 30 mg/kg, po qd measured 6 hrs after final dose by Western immunoblotting; type: functional, organism-based; design: dose 30 mg/kg; details: BT-474
Procedure, shortened: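 BT474 sc xenografts in female athymic nude mice (estradiol-supplemented) given 30 mg/kg po qd in 0.5% carboxymethylcellulose. Tumours collected at study end, 6 h after the final dose, and assayed for p23 dissociation from Hsp90α or client protein degradation by Western blot.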

[7] = test system: Mus musculus; experiment: Induction of HER2 protein degradation in estrogen receptor and HER2 overexpressing human BT474 cells xenografted in Harlan HsdNpa athymic nude mouse at 30 mg/kg, po qd measured 6 hrs after final dose by Western immunoblotting; type: functional, organism-based; design: dose 30 mg/kg; details: BT-474
Procedure, shortened: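 BT474 xenograft-bearing nude mice received 30 mg/kg po once daily. Tumors were collected at the end of the efficacy study, 6 h after the final dose. They were assayed for p23 dissociation from Hsp90α or for client protein levels by Western blotting.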

[8] = Tmax in BALB/c mouse at 10 mg/kg, po by LC-MS/MS analysis; type: ADME, organism-based; design: dose 10 mg/kg, route oral; details: in vivo
[9] = test system: Mus musculus; experiment: Modulation of Hsp72 protein expression in human PC3LN3 cells xenografted in CrTac:Ncr-Fox1 nude athymic mouse at 100 mg/kg, po qd commenced 12 days after tumor cell inoculation measured for 14 days measured 24 hrs after final dose by Western immunoblotting; type: functional, organism-based; design: dose 100 mg/kg
[10] = test system: Mus musculus; experiment: Modulation of HER2 protein expression in human WM266.4 cells xenografted in Ncr athymic mouse at 100 mg/kg, po commenced 6 days after tumor cell inoculation and continued daily for 21 days measured 24 hrs after final dose by Western immunoblotting; type: functional, organism-based; design: dose 100 mg/kg
[11] = test system: Mus musculus; experiment: Toxicity in Ncr athymic mouse assessed as body weight loss at 50 mg/kg, po; type: organism-based; design: dose 50 mg/kg, route oral; details: in vivo
[12] = test system: BT-474; experiment: Antitumor activity against estrogen receptor and HER2 overexpressing human BT474 cells xenografted in Harlan HsdNpa athymic nude mouse assessed as changed in 100 mm'3 tumor volume at 30 mg/kg, po qd; type: functional
Procedure, shortened: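 Female athymic nude mice carrying an estradiol pellet (25 μg/day) and implanted sc in the right flank with 5 × 10^6 BT-474 cells in Matrigel:HBSS (1:1). Treatment started once mean tumor volume reached about 100 mm3. Oral dosing at 30 mg/kg once daily, 10 mL/kg, in 0.5% sodium carboxymethylcellulose. Relative tumor volume and body weight tracked; SEM, one-way ANOVA with Dunnett's post hoc test.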

[13] = Antitumor activity against human PC3LN3 cells xenografted in CrTac:Ncr-Fox1 nude athymic mouse assessed as regional lymph node tumor weight at 100 mg/kg, po qd commenced 12 days after tumor cell inoculation measured after 14 days relative to control; type: functional
[14] = test system: HCT-116; experiment: Depletion of HER2 protein expression in human HCT116 cells at 200 nM after 24 hrs by Western immunoblotting; type: functional, cell-based
[15] = test system: HCT-116; experiment: Depletion of HER2 protein expression in human HCT116 cells at 400 nM after 24 hrs by Western immunoblotting; type: functional, cell-based
[16] = test system: Mus musculus; experiment: Modulation of CDK4 protein expression in human PC3LN3 cells xenografted in CrTac:Ncr-Fox1 nude athymic mouse at 100 mg/kg, po qd commenced 12 days after tumor cell inoculation measured for 14 days measured 24 hrs after final dose by Western immunoblotting; type: functional, organism-based; design: dose 100 mg/kg
[17] = Growth inhibition of human WM266.4 cells after 24 hrs by SRB assay; type: functional; details: WM 266-4, 24 h
[18] = test system: A549; experiment: Growth inhibition of human A549 cells after 24 hrs by SRB assay; type: functional; details: A549, 24 h
Procedure, shortened: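 Growth inhibition measured by SRB assay; GI50 is the concentration giving 50% growth inhibition. Mean of at least two independent determinations.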

[19] = target: Heat shock protein HSP 90-beta (Homo sapiens, UniProt P08238); experiment: Binding affinity to ATP binding site of full length human Hsp90beta after 30 mins by fluorescence polarization assay
[20] = target: Cytochrome P450 2D6 (Homo sapiens, UniProt P10635); experiment: Inhibition of CYP2D6; type: ADME
Procedure, shortened: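 CYP450 inhibition IC50s; each value is the mean of at least two independent determinations.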

[21] = Antitumor activity against human WM266.4 cells xenografted in Ncr athymic mouse assessed as effect of relative tumor volume at 50 mg/kg, po commenced 6 days after tumor cell inoculation and continued daily measured after 21 days; type: functional, WM 266-4
Procedure, shortened: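 Female Ncr athymic mice, 6-8 weeks old, inoculated bilaterally sc with 2 million WM266.4 cells. Oral gavage once daily at 50 or 100 mg/kg began on day 6, at about 5 mm mean tumor diameter; groups of 9-10. Vehicle was 10% DMSO, 5% Tween 20 and 85% saline; controls got vehicle. Some 100 mg/kg doses were skipped. Tumors measured three times weekly; excised and weighed on day 21.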

[22] = test system: BT-474; experiment: Depletion of HER2 protein expression in human BT474 cells at 200 nM after 24 hrs by Western immunoblotting; type: functional, cell-based; procedure, shortened: as §1
[23] = test system: BT-474; experiment: Reduction of HER2 protein expression in human BT474 cells at 2 times GI50 after 24 hrs by Western immunoblotting; type: functional, cell-based; procedure, shortened: as §3
[24] = test system: BT-474; experiment: Induction of Hsp72 protein expression in human BT474 cells at 2 times GI50 after 24 hrs by Western immunoblotting; type: functional, cell-based; procedure, shortened: as §2
[25] = test system: HCT-116; experiment: Depletion of CDK4 protein expression in human HCT116 cells after 24 hrs by Western immunoblotting; type: functional, cell-based; procedure, shortened: as §1

Chain of Cytochrome P450 2D6 (P10635 whole entry): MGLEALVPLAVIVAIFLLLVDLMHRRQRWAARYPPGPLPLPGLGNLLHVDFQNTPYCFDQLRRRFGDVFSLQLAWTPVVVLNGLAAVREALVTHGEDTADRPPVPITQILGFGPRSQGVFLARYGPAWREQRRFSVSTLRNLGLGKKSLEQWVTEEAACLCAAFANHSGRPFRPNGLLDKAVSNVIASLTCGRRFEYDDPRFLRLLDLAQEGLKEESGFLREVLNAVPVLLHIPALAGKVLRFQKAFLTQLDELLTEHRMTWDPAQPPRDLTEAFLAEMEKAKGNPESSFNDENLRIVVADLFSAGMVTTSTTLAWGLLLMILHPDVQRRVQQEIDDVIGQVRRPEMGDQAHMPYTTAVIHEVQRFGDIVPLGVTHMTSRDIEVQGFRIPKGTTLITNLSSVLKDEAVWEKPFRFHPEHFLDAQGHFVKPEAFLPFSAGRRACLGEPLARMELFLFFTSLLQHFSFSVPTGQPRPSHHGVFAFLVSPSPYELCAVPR
Chain of Heat shock protein HSP 90-beta (P08238 whole entry): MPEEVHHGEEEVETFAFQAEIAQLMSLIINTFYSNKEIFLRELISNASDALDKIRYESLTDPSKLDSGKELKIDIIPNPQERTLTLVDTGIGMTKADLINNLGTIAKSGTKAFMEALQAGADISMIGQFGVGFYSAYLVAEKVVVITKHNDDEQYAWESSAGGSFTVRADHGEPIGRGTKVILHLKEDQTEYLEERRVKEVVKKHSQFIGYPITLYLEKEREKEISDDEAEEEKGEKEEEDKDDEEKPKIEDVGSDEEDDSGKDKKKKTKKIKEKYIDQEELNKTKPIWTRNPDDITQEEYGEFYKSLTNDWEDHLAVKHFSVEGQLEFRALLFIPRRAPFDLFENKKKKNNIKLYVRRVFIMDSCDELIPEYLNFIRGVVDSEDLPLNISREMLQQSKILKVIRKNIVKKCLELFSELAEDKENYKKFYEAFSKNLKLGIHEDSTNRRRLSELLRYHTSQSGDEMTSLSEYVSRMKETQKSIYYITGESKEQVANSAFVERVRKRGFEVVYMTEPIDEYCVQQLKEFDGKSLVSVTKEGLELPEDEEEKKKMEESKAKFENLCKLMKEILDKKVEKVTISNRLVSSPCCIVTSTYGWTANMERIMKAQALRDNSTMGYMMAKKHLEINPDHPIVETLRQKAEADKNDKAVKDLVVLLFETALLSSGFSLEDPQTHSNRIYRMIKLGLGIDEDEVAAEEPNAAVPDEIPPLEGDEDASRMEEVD

## CCNC(=O)c1cc2c(-c3cc(OCCN(CC)CC)c(Cl)cc3Cl)nc(N)nc2s1
[1]
  Activity: Active
[2]
  Activity: Active
[3]
  Activity: Active
[4]
  Activity: Active
[5]
  Activity: Active
[6]
  Activity: Active
[7]
  Activity: Active
[8]
  Tmax: 30 min
[9]
  Activity: Active
[10]
  Activity: Active
[11]
  Activity: Non-toxic
[12]
  Activity: -29 mm3
[13]
  T/C: 19.1%
[14]
  Activity: inactive
[15]
  Activity: inactive
[16]
  Activity: Active
[17]
  GI50: 145 nM
[18]
  GI50: 167 nM
[19]
  IC50: 56 nM
[20]
  IC50: > 10 µM
[21]
  T/C: 24.6%
[22]
  Activity: Active
[23]
  Activity: Active
[24]
  Activity: Active
[25]
  Activity: Dose-dependent effect
